In brackets after ≈: the same amount, converted by molar mass.
Legend:
Assay type in all cases: functional
Staphylococcus aureus [1] = assay: Antibacterial activity against Staphylococcus aureus ATCC 25923 by microbroth dilution technique
How it was run: (§1)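 Read-out was the minimum inhibitory concentration (MIC), found by broth microdilution.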

Staphylococcus aureus [2] = assay: Antibacterial activity against methicillin-susceptible Staphylococcus aureus ATCC 29213 by microbroth dilution technique; how it was run: as §1
Staphylococcus aureus [3] = assay: Antibacterial activity against methicillin-resistant Staphylococcus aureus ATCC 43300 by microbroth dilution technique
[4] = test system: Staphylococcus epidermidis; assay: Antibacterial activity against Staphylococcus epidermidis ATCC 12228 by microbroth dilution technique; how it was run: as §1
Escherichia coli [5] = assay: Antibacterial activity against Escherichia coli ATCC 25922 by microbroth dilution technique; how it was run: as §1
Escherichia coli [6] = assay: Antibacterial activity against Escherichia coli ATCC 35218 by microbroth dilution technique; how it was run: as §1

SMILES | MIC (Staphylococcus aureus [1]) | MIC (Staphylococcus aureus [2]) | MIC (Staphylococcus aureus [3]) | MIC [4] | MIC (Escherichia coli [5]) | MIC (Escherichia coli [6])
CCCC[C@H](CN(O)C=O)C(=O)N1CC=C[C@H]1C(=O)Nc1ccccn1 | 0.125 mg/L (≈ 0.347 µM) | 1 mg/L (≈ 2.77 µM) | 0.125 mg/L (≈ 0.347 µM) | 0.5 mg/L (≈ 1.39 µM) | > 64 mg/L | 32 mg/L (≈ 88.8 µM)
CCCC[C@H](CN(O)C=O)C(=O)N1CC=C[C@H]1C(=O)Nc1ccc(F)cn1 | 0.5 mg/L (≈ 1.32 µM) | 1 mg/L (≈ 2.64 µM) | 0.25 mg/L (≈ 0.661 µM) | 0.5 mg/L (≈ 1.32 µM) | > 64 mg/L | 64 mg/L (≈ 169 µM)
CCCC[C@H](CN(O)C=O)C(=O)N1CC=C[C@H]1C(=O)Nc1ccc(F)c[n+]1[O-] | 0.5 mg/L (≈ 1.27 µM) | 1 mg/L (≈ 2.54 µM) | 0.5 mg/L (≈ 1.27 µM) | 1 mg/L (≈ 2.54 µM) | > 64 mg/L | 64 mg/L (≈ 162 µM)
CCCC[C@H](CN(O)C=O)C(=O)N1CC=C[C@H]1C(=O)Nc1ncc(C)s1 | 0.0625 mg/L (≈ 0.164 µM) | 0.25 mg/L (≈ 0.657 µM) | 0.125 mg/L (≈ 0.329 µM) | 0.25 mg/L (≈ 0.657 µM) | 32 mg/L (≈ 84.1 µM) | 16 mg/L (≈ 42.1 µM)
CCCC[C@H](CN(O)C=O)C(=O)N1CC=C[C@H]1C(=O)N1CCOCC1 | > 64 mg/L | > 64 mg/L | 32 mg/L (≈ 90.5 µM) | > 64 mg/L | > 64 mg/L | > 64 mg/L
CCCC[C@H](CN(O)C=O)C(=O)N1CC=C[C@H]1C(=O)NC1CC1 | 64 mg/L (≈ 198 µM) | 32 mg/L (≈ 99 µM) | 2 mg/L (≈ 6.18 µM) | 4 mg/L (≈ 12.4 µM) | 64 mg/L (≈ 198 µM) | 32 mg/L (≈ 99 µM)
CCCC[C@H](CN(O)C=O)C(=O)N1CC=C[C@H]1C(=O)Nc1ccc(Cl)cc1 | 8 mg/L (≈ 20.3 µM) | 2 mg/L (≈ 5.08 µM) | 1 mg/L (≈ 2.54 µM) | 4 mg/L (≈ 10.2 µM) | > 64 mg/L | > 64 mg/L
CCCC[C@H](CN(O)C=O)C(=O)N1CC=C[C@H]1C(=O)Nc1ccccc1Br | 32 mg/L (≈ 73 µM) | 4 mg/L (≈ 9.13 µM) | 1 mg/L (≈ 2.28 µM) | 8 mg/L (≈ 18.3 µM) | > 64 mg/L | > 64 mg/L
CCCC[C@H](CN(O)C=O)C(=O)N1CC=C[C@H]1C(=O)Nc1cccc(Br)c1 | 8 mg/L (≈ 18.3 µM) | 1 mg/L (≈ 2.28 µM) | 0.125 mg/L (≈ 0.285 µM) | 1 mg/L (≈ 2.28 µM) | 64 mg/L (≈ 146 µM) | 16 mg/L (≈ 36.5 µM)
CCCC[C@H](CN(O)C=O)C(=O)N1CC=C[C@H]1C(=O)Nc1ccc(Br)cc1 | 4 mg/L (≈ 9.13 µM) | 1 mg/L (≈ 2.28 µM) | 0.5 mg/L (≈ 1.14 µM) | 2 mg/L (≈ 4.56 µM) | > 64 mg/L | > 64 mg/L
CCCC[C@H](CN(O)C=O)C(=O)N1CC=C[C@H]1C(=O)Nc1ccccc1Cl | 0.5 mg/L (≈ 1.27 µM) | 2 mg/L (≈ 5.08 µM) | 0.25 mg/L (≈ 0.635 µM) | 1 mg/L (≈ 2.54 µM) | > 64 mg/L | 64 mg/L (≈ 162 µM)

Reference: ChEMBL document CHEMBL1158632, “Design, synthesis, and antibacterial activity of 2,5-dihydropyrrole formyl hydroxyamino derivatives as novel peptide deformylase inhibitors” (2010)
